Experiments:
Assay type in all cases: functional
HT-29 = assay: Cytotoxicity against human HT-29 cells assessed as cell growth at 10 uM after 48 hrs by SRB assay; settings: HT-29, 48 h, read-out: Activity
UACC-257 = assay: (§1) Cytotoxicity against human UACC257 cells assessed as growth inhibition after 48 hrs by SRB assay
Procedure, shortened: (§2)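 NCI 60-cell-line screen, two stages. Five-dose testing at […]. Cellular protein measured by sulforhodamine B colorimetry after 48 h drug exposure. A time-zero control and drug-free plates are used to derive GI50, TGI and LC50 from dose-response curves plotted as log10 concentration per cell line.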

[1] = as §1; settings: UACC-257, 48 h; procedure, shortened: as §2
PC-3 = assay: Cytotoxicity against human PC3 cells assessed as growth inhibition after 48 hrs by SRB assay
Procedure, shortened: (§3)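 NCI 60-cell-line screen, five-dose stage: each cell line exposed for 48 h to five concentrations spanning five log steps; cellular protein measured by sulforhodamine B colorimetry. A time-zero cell control and plates without drug are used to derive GI50, TGI and LC50 from log-concentration dose-response curves.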

SR = assay: Cytotoxicity against human SR cells assessed as growth inhibition after 48 hrs by SRB assay; procedure, shortened: as §2
HOP-62 = assay: Cytotoxicity against human HOP62 cells assessed as growth inhibition after 48 hrs by SRB assay
Procedure, shortened: (§4)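 NCI 60-cell-line five-dose screen at […]. Drug exposure was 48 h, followed by sulforhodamine B protein staining. GI50, TGI and LC50 were calculated against a time-zero control and untreated plates, with dose–response curves plotted from log10 concentration.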

RPMI-8226 = assay: Cytotoxicity against human RPMI8226 cells assessed as growth inhibition after 48 hrs by SRB assay; procedure, shortened: as §3
NCI-H322M = assay: Cytotoxicity against human NCI-H322M cells assessed as growth inhibition after 48 hrs by SRB assay; procedure, shortened: as §3
HCC 2998 = assay: Cytotoxicity against human HCC2998 cells assessed as growth inhibition after 48 hrs by SRB assay; procedure, shortened: as §4
IGROV-1 = assay: Cytotoxicity against human IGROV1 cells assessed as growth inhibition after 48 hrs by SRB assay; procedure, shortened: as §4
MDA-MB-435 = assay: Cytotoxicity against human MDA-MB-435 cells assessed as growth inhibition after 48 hrs by SRB assay; procedure, shortened: as §3
SF-295 = assay: Cytotoxicity against human SF295 cells assessed as growth inhibition after 48 hrs by SRB assay; procedure, shortened: as §3
TK-10 = assay: Cytotoxicity against human TK10 cells assessed as growth inhibition after 48 hrs by SRB assay; procedure, shortened: as §2
NCI-H522 = assay: Cytotoxicity against human NCI-H522 cells assessed as growth inhibition after 48 hrs by SRB assay; procedure, shortened: as §3
KM12 = assay: Cytotoxicity against human KM12 cells assessed as growth inhibition after 48 hrs by SRB assay; procedure, shortened: as §4
M14 = assay: Cytotoxicity against human M14 cells assessed as growth inhibition after 48 hrs by SRB assay; procedure, shortened: as §4
ACHN = assay: Cytotoxicity against human ACHN cells assessed as growth inhibition after 48 hrs by SRB assay; procedure, shortened: as §4
OVCAR-3 = assay: Cytotoxicity against human OVCAR3 cells assessed as cell growth at 10 uM after 48 hrs by SRB assay; settings: OVCAR-3, 48 h, read-out: Activity
Procedure, shortened: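 First stage of the NCI 60 human tumour cell line screen: a single dose is tested against every line. Cell growth is read as cellular protein by sulforhodamine B colorimetry after 48 h of drug exposure, with reference to a time-zero control and to untreated plates.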

BT-549 = assay: Cytotoxicity against human BT549 cells assessed as growth inhibition after 48 hrs by SRB assay; procedure, shortened: as §4
HCT-15 = assay: Cytotoxicity against human HCT15 cells assessed as growth inhibition after 48 hrs by SRB assay; procedure, shortened: as §4
A498 = assay: Cytotoxicity against human A498 cells assessed as growth inhibition after 48 hrs by SRB assay; procedure, shortened: as §4
MDA-MB-468 = assay: Cytotoxicity against human MDA-MB-468 cells assessed as growth inhibition after 48 hrs by SRB assay; procedure, shortened: as §3
MOLT-4 = assay: Cytotoxicity against human MOLT4 cells assessed as growth inhibition after 48 hrs by SRB assay; procedure, shortened: as §3
MDA-MB-231 = assay: Cytotoxicity against human MDA-MB-231 cells assessed as growth inhibition after 48 hrs by SRB assay; procedure, shortened: as §3
SK-MEL-28 = assay: Cytotoxicity against human SK-MEL-28 cells assessed as growth inhibition after 48 hrs by SRB assay; procedure, shortened: as §3
SF-268 = assay: Cytotoxicity against human SF268 cells assessed as growth inhibition after 48 hrs by SRB assay; procedure, shortened: as §3
U-251 = assay: Cytotoxicity against human U251 cells assessed as growth inhibition after 48 hrs by SRB assay; procedure, shortened: as §2

## CCSc1nc2ccc3c(c2[nH]1)C(=O)c1ccccc1C3=O
HT-29
  growth at 10 µM: 75.2%
UACC-257
  growth inhibition (GI): Dose-dependent effect
[1]
  GI50: > 100 µM
  LC50: > 100 µM
  TGI: > 100 µM
PC-3
  growth inhibition (GI): Dose-dependent effect
PC-3; PC-3, 48 h
  GI50: 65 µM
  LC50: > 100 µM
  TGI: > 100 µM
SR
  GI50: 2360 nM
  LC50 (50% lethal concentration): > 100 µM
  TGI: > 100 µM
  growth inhibition (GI): Dose-dependent effect
HOP-62
  growth inhibition (GI): Dose-dependent effect
HOP-62; HOP-62, 48 h
  GI50: 25.9 µM
  LC50 (concentration killing 50% of cells relative to time zero): > 100 µM
  TGI: > 100 µM
RPMI-8226
  growth inhibition (GI): Dose-dependent effect
RPMI-8226; RPMI-8226, 48 h
  GI50: 2830 nM
  LC50 (concentration causing 50% net cell kill): > 100 µM
  TGI: > 100 µM
NCI-H322M
  GI50: 3.24 µM
  LC50 (concentration killing 50% of cells relative to time zero): > 100 µM
  TGI: > 100 µM
  growth inhibition (GI): Dose-dependent effect
HCC 2998
  growth inhibition (GI): Dose-dependent effect
HCC 2998; HCC 2998, 48 h
  GI50: 12.6 µM
  TGI: > 100 µM
HCC 2998; HCC 2998, 48 h, read-out: LC50 (the source's name)
  CC50: > 100 µM
IGROV-1
  growth inhibition (GI): Dose-dependent effect
IGROV-1; IGROV-1, 48 h
  GI50: 2380 nM
  LC50: > 100 µM
  TGI: > 100 µM
MDA-MB-435
  growth inhibition (GI): Dose-dependent effect
MDA-MB-435; MDA-MB-435, 48 h
  GI50: 76.5 µM
  LC50: > 100 µM
  TGI: > 100 µM
SF-295
  growth inhibition (GI): Dose-dependent effect
SF-295; SF-295, 48 h
  GI50: 4.17 µM
  LC50: > 100 µM
  TGI: 47.4 µM
TK-10
  growth inhibition (GI): Dose-dependent effect
TK-10; TK-10, 48 h
  GI50: 7.4 µM
  LC50: > 100 µM
  TGI: > 100 µM
NCI-H522
  growth inhibition (GI): Dose-dependent effect
NCI-H522; NCI-H522, 48 h
  GI50: 4.07 µM
  TGI: > 100 µM
NCI-H522; NCI-H522, 48 h, read-out: LC50 (the source's name)
  CC50: > 100 µM
KM12
  growth inhibition (GI): Dose-dependent effect
KM12; KM12, 48 h
  GI50: 8.43 µM
  TGI: > 100 µM
KM12; KM12, 48 h, read-out: LC50 (the source's name)
  CC50: > 100 µM
M14
  growth inhibition (GI): Dose-dependent effect
M14; M14, 48 h
  GI50: 5.62 µM
  LC50: > 100 µM
  TGI: > 100 µM
ACHN
  GI50: 5.09 µM
  TGI: > 100 µM
  growth inhibition (GI): Dose-dependent effect
ACHN; read-out: LC50 (the source's name)
  CC50: > 100 µM
OVCAR-3
  growth at 10 µM: 69.3%
BT-549
  growth inhibition (GI): Dose-dependent effect
BT-549; BT-549, 48 h
  GI50: 9.34 µM
  LC50 (concentration killing 50% of cells): > 100 µM
  TGI: > 100 µM
HCT-15
  growth inhibition (GI): Dose-dependent effect
HCT-15; HCT-15, 48 h
  GI50: 3.52 µM
  LC50 (concentration killing 50% of cells): > 100 µM
  TGI: > 100 µM
A498
  growth inhibition (GI): Dose-dependent effect
A498; A498, 48 h
  GI50: 4.7 µM
  TGI: > 100 µM
A498; A498, 48 h, read-out: LC50 (the source's name)
  CC50: > 100 µM
MDA-MB-468
  growth inhibition (GI): Dose-dependent effect
MDA-MB-468; MDA-MB-468, 48 h
  GI50: 2010 nM
  LC50: > 100 µM
  TGI: 59.6 µM
MOLT-4
  growth inhibition (GI): Dose-dependent effect
MOLT-4; MOLT-4, 48 h
  GI50: 4.05 µM
  LC50 (50% lethal concentration): > 100 µM
  TGI: > 100 µM
MDA-MB-231
  growth inhibition (GI): Dose-dependent effect
MDA-MB-231; MDA-MB-231, 48 h
  GI50: 20.7 µM
  LC50: > 100 µM
  TGI: > 100 µM
SK-MEL-28
  growth inhibition (GI): Dose-dependent effect
SK-MEL-28; SK-MEL-28, 48 h
  GI50: 43.6 µM
  LC50: > 100 µM
  TGI: > 100 µM
SF-268
  growth inhibition (GI): Dose-dependent effect
SF-268; SF-268, 48 h
  GI50: 18.1 µM
  LC50 (concentration killing 50% of cells relative to time zero): > 100 µM
  TGI: > 100 µM
U-251
  growth inhibition (GI): Dose-dependent effect
U-251; U-251, 48 h
  GI50: 19.5 µM
  TGI: > 100 µM
U-251; U-251, 48 h, read-out: LC50 (the source's name)
  CC50: > 100 µM

From ChEMBL document CHEMBL3120102, “Structure-based design, synthesis and biological evaluation of novel anthra[1,2-d]imidazole-6,11-dione homologues as potential antitumor agents” (2013)
